# Measurements as given in ChEMBL document CHEMBL4118216, “Adamantyl thioureas as soluble epoxide hydrolase inhibitors” (Bioorg Med Chem Lett, 2018).
# Key:
# [1] = Aqueous solubility of the compound in 0.1 M sodium phosphate buffer at pH 7.4; assay type: physicochemical
# Summary of the method: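 Solubility determined in 0.1 M sodium phosphate buffer, pH 7.4, with 1% DMSO present.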
# [2] = target: T1, Bifunctional epoxide hydrolase 2 (Homo sapiens, UniProt P34913); assay: Inhibition of recombinant human sEH expressed in baculovirus expression system using CMNPC as substrate preincubated for 5 mins followed by substrate addition measured for 10 mins by fluorescent based assay
# T1 sequence (P34913 whole entry): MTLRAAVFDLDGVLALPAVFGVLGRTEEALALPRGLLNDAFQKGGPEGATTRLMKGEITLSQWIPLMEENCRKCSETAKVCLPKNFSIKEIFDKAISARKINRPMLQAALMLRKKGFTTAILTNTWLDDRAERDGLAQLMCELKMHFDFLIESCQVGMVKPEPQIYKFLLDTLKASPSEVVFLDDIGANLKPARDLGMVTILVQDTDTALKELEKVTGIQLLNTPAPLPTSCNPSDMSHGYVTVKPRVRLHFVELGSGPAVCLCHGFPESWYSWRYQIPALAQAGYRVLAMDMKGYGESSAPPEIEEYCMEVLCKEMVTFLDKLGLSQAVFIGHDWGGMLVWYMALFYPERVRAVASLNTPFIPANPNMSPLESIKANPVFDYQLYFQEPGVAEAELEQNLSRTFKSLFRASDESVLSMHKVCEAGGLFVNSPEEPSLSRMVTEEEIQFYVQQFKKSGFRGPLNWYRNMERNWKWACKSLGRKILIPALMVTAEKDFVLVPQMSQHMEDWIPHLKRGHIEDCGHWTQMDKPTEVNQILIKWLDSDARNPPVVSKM
# Summary of the method: (§1)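 Kinetic fluorescent assay giving IC50 values; each value is the mean of three separate experiments.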
# [3] = target: T2, Bifunctional epoxide hydrolase 2 (Mus musculus, UniProt P34914); assay: Inhibition of recombinant mouse sEH expressed in baculovirus expression system using CMNPC as substrate preincubated for 5 mins followed by substrate addition measured for 10 mins by fluorescent based assay; summary of the method: as §1
# T2 sequence (P34914 whole entry): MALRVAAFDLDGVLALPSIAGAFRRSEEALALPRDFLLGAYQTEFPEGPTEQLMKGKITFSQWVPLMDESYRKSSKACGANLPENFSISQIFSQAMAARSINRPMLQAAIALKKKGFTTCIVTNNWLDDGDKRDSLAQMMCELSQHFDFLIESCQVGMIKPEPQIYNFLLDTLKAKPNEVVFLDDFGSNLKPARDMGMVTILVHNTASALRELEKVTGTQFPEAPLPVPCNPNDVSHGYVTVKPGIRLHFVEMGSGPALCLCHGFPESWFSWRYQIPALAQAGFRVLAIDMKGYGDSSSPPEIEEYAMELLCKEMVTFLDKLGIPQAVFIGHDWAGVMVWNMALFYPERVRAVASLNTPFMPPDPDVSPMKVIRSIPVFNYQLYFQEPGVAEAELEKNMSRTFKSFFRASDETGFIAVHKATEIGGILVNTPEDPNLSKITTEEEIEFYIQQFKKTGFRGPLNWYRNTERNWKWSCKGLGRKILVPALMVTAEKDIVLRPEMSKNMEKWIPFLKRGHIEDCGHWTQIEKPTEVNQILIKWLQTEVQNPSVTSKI
# [4] = target: T3, Bifunctional epoxide hydrolase 2 (Rattus norvegicus, UniProt P80299); assay: Inhibition of rat sEH using CMNPC as substrate preincubated for 5 mins followed by substrate addition measured for 10 mins by fluorescent based assay; summary of the method: as §1
# T3 sequence (P80299 whole entry): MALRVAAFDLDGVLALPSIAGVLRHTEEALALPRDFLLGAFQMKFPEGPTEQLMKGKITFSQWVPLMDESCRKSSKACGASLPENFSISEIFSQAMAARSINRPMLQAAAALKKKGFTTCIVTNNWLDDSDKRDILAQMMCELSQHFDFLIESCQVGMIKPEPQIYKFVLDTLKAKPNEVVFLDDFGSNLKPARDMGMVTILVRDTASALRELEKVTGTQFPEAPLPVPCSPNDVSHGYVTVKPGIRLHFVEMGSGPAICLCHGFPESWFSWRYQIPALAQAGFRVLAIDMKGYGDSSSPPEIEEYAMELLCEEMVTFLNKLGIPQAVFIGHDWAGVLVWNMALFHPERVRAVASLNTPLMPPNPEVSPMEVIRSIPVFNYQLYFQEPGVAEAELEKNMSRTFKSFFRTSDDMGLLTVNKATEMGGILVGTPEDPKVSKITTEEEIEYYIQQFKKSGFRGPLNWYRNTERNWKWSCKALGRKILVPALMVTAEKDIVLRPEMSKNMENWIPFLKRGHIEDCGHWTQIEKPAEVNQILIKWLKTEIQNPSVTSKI
Compound,solubility [1] [µM],IC50 [2] [nM],IC50 [3] [nM],IC50 [4] [nM]
CC(N=C(S)NCc1ccccc1)C12CC3CC(CC(C3)C1)C2 (stereo not drawn),40 to 50,234,,
O=C(NCCCCNC(=O)NCC12CC3CC(CC(C3)C1)C2)NCC12CC3CC(CC(C3)C1)C2,50 to 75,,,
CC(NC(=O)NCCCCNC(=O)NC(C)C12CC3CC(CC(C3)C1)C2)C12CC3CC(CC(C3)C1)C2 (stereo not drawn),10 to 25,,,
CC(NC(=O)NCCCCCCCCNC(=O)NC(C)C12CC3CC(CC(C3)C1)C2)C12CC3CC(CC(C3)C1)C2 (stereo not drawn),10 to 25,,,
O=C(NCCCCCCCCNC(=O)NC1C2CC3CC(C2)CC1C3)NC1C2CC3CC(C2)CC1C3 (stereo not drawn),5 to 10,,,
O=C(NC12CC3CC(CC(C3)C1)C2)NC12CC3CC(CC(C3)C1)C2,5 to 10,,,
S=C(NCCCCNC(=S)NCC12CC3CC(CC(C3)C1)C2)NCC12CC3CC(CC(C3)C1)C2,140 to 160,,,
S=C(Nc1ccc(C23CC4CC(CC(C4)C2)C3)cc1)NC12CC3CC(CC(C3)C1)C2,30 to 40,1250,,
S=C(NCC12CC3CC(CC(C3)C1)C2)NC1C2CC3CC(C2)CC1C3 (stereo not drawn),30 to 40,902,,
S=C(NCCc1ccccc1)NC1C2CC3CC(C2)CC1C3 (stereo not drawn),20 to 30,8.2,108,78.3
S=C(NCCCCCCCCNC(=S)NC1C2CC3CC(C2)CC1C3)NC1C2CC3CC(C2)CC1C3 (stereo not drawn),25 to 35,,,
CC12CC3CC(C)(C1)CC(NC(=S)Nc1ccc(Cl)cc1)(C3)C2,,1050,,
S=C(NCCNC(=S)NC12CC3CC(CC(C3)C1)C2)NC12CC3CC(CC(C3)C1)C2,100 to 110,987,,
CC(NC(=S)Nc1cccc(F)c1)C12CC3CC(CC(C3)C1)C2 (stereo not drawn),35 to 45,451,,
S=C(Nc1ccc(C23CC4CC(CC(C4)C2)C3)cc1)Nc1ccc(C23CC4CC(CC(C4)C2)C3)cc1,100 to 125,15300,,
S=C(NCc1ccccc1)NC1C2CC3CC(C2)CC1C3 (stereo not drawn),65 to 75,34,61,60.3
S=C(Nc1ccccc1)NC1C2CC3CC(C2)CC1C3 (stereo not drawn),70 to 80,229,408,356
CC12CC3CC(C)(C1)CC(NC(=S)Nc1ccc(F)cc1)(C3)C2,175 to 200,551,,

Compound,solubility [1] [µM],IC50 [2] [nM],IC50 [3] [nM],IC50 [4] [nM]
CC(NC(=S)NCCCCNC(=S)NC(C)C12CC3CC(CC(C3)C1)C2)C12CC3CC(CC(C3)C1)C2 (stereo not drawn),120 to 130,,,
CC12CC3CC(C)(C1)CC(NC(=S)NCCc1ccccc1)(C3)C2,8 to 12,216,,
CC(NC(=S)Nc1ccc(C23CC4CC(CC(C4)C2)C3)cc1)C12CC3CC(CC(C3)C1)C2 (stereo not drawn),10 to 15,57400,,
S=C(NCCC12CC3CC(CC(C3)C1)C2)Nc1ccc(C23CC4CC(CC(C4)C2)C3)cc1,100 to 120,5330,,
S=C(NCCC12CC3CC(CC(C3)C1)C2)NC1C2CC3CC(C2)CC1C3 (stereo not drawn),125 to 150,259,,
Fc1cccc(NC(=S)NCC23CC4CC(CC(C4)C2)C3)c1,30 to 40,281,,
S=C(NCCCCCCCNC(=S)NC12CC3CC(CC(C3)C1)C2)NC12CC3CC(CC(C3)C1)C2,70 to 80,7.2,47.3,35.3
CC(NC(=S)Nc1ccc(F)cc1)C12CC3CC(CC(C3)C1)C2 (stereo not drawn),75 to 100,1080,,
CC(NC(=S)Nc1ccccc1)C12CC3CC(CC(C3)C1)C2 (stereo not drawn),,2590,,
CC12CC3CC(C)(C1)CC(NC(=S)Nc1ccccc1)(C3)C2,40 to 60,1220,,
CC(NC(=S)NCCCCCCCCNC(=S)NC(C)C12CC3CC(CC(C3)C1)C2)C12CC3CC(CC(C3)C1)C2 (stereo not drawn),120 to 130,,,
CC(NC(=S)NCCc1ccccc1)C12CC3CC(CC(C3)C1)C2 (stereo not drawn),20 to 30,345,,
CC12CC3CC(C)(C1)CC(NC(=S)Nc1ccc(C45CC6CC(CC(C6)C4)C5)cc1)(C3)C2,70 to 80,2480,,
S=C(NCC12CC3CC(CC(C3)C1)C2)Nc1ccc(C23CC4CC(CC(C4)C2)C3)cc1,65 to 75,5900,,
CC(NC(=S)NC1C2CC3CC(C2)CC1C3)C12CC3CC(CC(C3)C1)C2 (stereo not drawn),30 to 40,7780,,
S=C(Nc1ccc(C23CC4CC(CC(C4)C2)C3)cc1)NC1C2CC3CC(C2)CC1C3 (stereo not drawn),175 to 200,5940,,
CCC(CC12CC3CC(CC(C3)C1)C2)NC(=S)Nc1ccccc1 (stereo not drawn),,50200,,

# Continued by falling IC50 [2], values first:
solubility [1] [µM],IC50 [2] [nM],IC50 [3] [nM],IC50 [4] [nM],Compound
80 to 90,160,,,Fc1cccc(NC(=S)NCCC23CC4CC(CC(C4)C2)C3)c1
150 to 175,159,,,Fc1ccc(NC(=S)NCC23CC4CC(CC(C4)C2)C3)cc1
80 to 90,152,,,CC12CC3CC(C)(C1)CC(NC(=S)NC1C4CC5CC(C4)CC1C5)(C3)C2 (stereo not drawn)
125 to 150,148,,,Fc1ccc(NC(=S)NCCC23CC4CC(CC(C4)C2)C3)cc1
25 to 30,133,,,S=C(NCCc1ccccc1)NCC12CC3CC(CC(C3)C1)C2
50 to 60,131,,,S=C(NC1C2CC3CC(C2)CC1C3)NC1C2CC3CC(C2)CC1C3 (stereo not drawn)
90 to 100,97.6,74.9,43.3,S=C(NCCCNC(=S)NC12CC3CC(CC(C3)C1)C2)NC12CC3CC(CC(C3)C1)C2
90 to 100,90.8,130,123,S=C(NCCCCNC(=S)NC12CC3CC(CC(C3)C1)C2)NC12CC3CC(CC(C3)C1)C2
,60.3,,,CC(NC(=S)NC12CC3CC(CC(C3)C1)C2)C12CC3CC(CC(C3)C1)C2 (stereo not drawn)
10 to 15,58,,,CC12CC3CC(C)(C1)CC(NC(=S)NCc1ccccc1)(C3)C2
50 to 60,58,,,CC12CC3CC(C)(C1)CC(NC(=S)Nc1cccc(F)c1)(C3)C2
60 to 80,52,,,S=C(NCCc1ccccc1)NCCC12CC3CC(CC(C3)C1)C2
,34.7,,,S=C(Nc1ccc(Cl)cc1)NC12CC3CC(CC(C3)C1)C2
80 to 90,21.1,36.2,46.1,S=C(NCCCCCNC(=S)NC12CC3CC(CC(C3)C1)C2)NC12CC3CC(CC(C3)C1)C2
70 to 80,20.8,,,S=C(NCC12CC3CC(CC(C3)C1)C2)NC12CC3CC(CC(C3)C1)C2
30 to 40,16.1,,,CC12CC3CC(C)(C1)CC(NC(=S)NC14CC5CC(CC(C5)C1)C4)(C3)C2
35 to 45,15.3,59.5,44.4,S=C(NCCCCCCCCCCNC(=S)NC12CC3CC(CC(C3)C1)C2)NC12CC3CC(CC(C3)C1)C2
60 to 70,14.8,,,S=C(NC1C2CC3CC(C2)CC1C3)NC12CC3CC(CC(C3)C1)C2 (stereo not drawn)
30 to 40,11.2,,,S=C(NC12CC3CC(CC(C3)C1)C2)NC12CC3CC(CC(C3)C1)C2
40 to 50,9.8,1170,374,S=C(NCCCCCCCCNC(=S)NC12CC3CC(CC(C3)C1)C2)NC12CC3CC(CC(C3)C1)C2
70 to 80,7.7,50.6,61.6,S=C(NCCCCCCNC(=S)NC12CC3CC(CC(C3)C1)C2)NC12CC3CC(CC(C3)C1)C2
